Screening results deposited in PubChem BioAssay by several laboratories.
Hits are enriched below; roughly 2.4% of the tested compounds scored in any of these assays.
SR-BI DiI-HDL act = activators of SR-BI mediated HDL lipid uptake. AID 504775. CHO ldlA[mSR-BI] cells, DiI-HDL uptake fluorescence, 3 h; 100 = double the neutral-control signal. activation, % at 12.5 µM. 320,000 tested, 0.096% active;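 active means mean replicate activation of at least 60% and every replicate at or above 60%; inconclusive means mean or all-replicate condition met, but not both; inactive means mean below 60% and not all replicates reaching 60%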
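System: CHO ldlA[mSR-BI] cells / Medium: HEPES-buffered (25 mM, pH 7.4) F12 plus 0.5% BSA / Probe or stimulus: labelled HDL, 10 µg/mL / Doses: single compound concentration, delivered by pin transfer / Schedule: 3 h, 37 °C / Measured by: DiI fluorescence, bottom read / Measure: cell-associated DiI fluorescence as measure of HDL uptake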
beta cell repl = inducers of beta-cell replication in MIN6 cells; 330,000 tested, 0.29% active; proliferation, % at 10 µM; MIN6 cells proliferation, ATPlite luminescence, 48 h; cells starved in 0.2% serum; 100% = growth in 10% serum; AID 2380;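 active means compounds whose signal lies at least 3.5 SD above the mean of all wells on their plate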
SR-BI HDL uptake = blocks mouse SR-BI lipid uptake from DiI-HDL. inhibition, % at 12.5 µM. AID 488896. Q61009. 320,000 tested, 0.96% active. ldlA[mSR-BI] CHO cells, DiI-HDL uptake fluorescence, 3 h;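 active means mean replicate inhibition of at least 70% and a set share of replicates each scoring 70 or more; inconclusive means meets just one of the two criteria; inactive means fails both criteria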
Target sequence (Q61009 whole entry, looked up): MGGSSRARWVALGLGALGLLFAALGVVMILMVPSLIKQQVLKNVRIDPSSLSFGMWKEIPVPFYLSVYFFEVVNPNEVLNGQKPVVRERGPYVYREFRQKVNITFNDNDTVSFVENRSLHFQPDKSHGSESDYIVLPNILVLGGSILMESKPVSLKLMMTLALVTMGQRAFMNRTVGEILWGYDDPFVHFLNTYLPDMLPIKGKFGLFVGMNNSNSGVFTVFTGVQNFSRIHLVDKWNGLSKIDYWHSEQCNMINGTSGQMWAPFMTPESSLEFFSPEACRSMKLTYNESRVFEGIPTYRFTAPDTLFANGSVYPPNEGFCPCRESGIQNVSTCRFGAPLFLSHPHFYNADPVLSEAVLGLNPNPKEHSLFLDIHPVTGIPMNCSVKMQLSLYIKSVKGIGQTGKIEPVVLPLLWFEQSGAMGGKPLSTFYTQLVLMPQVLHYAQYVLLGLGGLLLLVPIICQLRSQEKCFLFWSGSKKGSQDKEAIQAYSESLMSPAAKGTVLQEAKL
Calb FLC = affects C. albicans growth with fluconazole; C. albicans CaCi-2 + fluconazole, Alamar Blue growth, 48 h; growth inhibition, % (test concentration not listed); 300,000 tested, 0.57% active; AID 1979;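 active means growth inhibition above about 58% in most replicates, limit read from the data, passing the limit was not always enough; inconclusive means exactly half the replicates above a set limit; inactive means most replicates below a set limit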;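 further: all wells also contain fluconazole at 8 µg/ml as a sub-toxic cotreatment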
Ins promoter up = MIN6 insulin promoter up-regulation | z-score at 5 µM | 190,000 tested, 0.3% active | MIN6 insulin promoter-GFP reporter, high-content imaging; active compounds read high;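 active means z-score above 3 at 5 µM with at least 500 cells counted in the well; inconclusive means wells under 500 cells, flagged as cytotoxic or low count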
m5-HT2A agonist = mouse HTR2A agonism via beta-arrestin recruitment. activation, % at 7.6 µM. CHO-K1 mHTR2A beta-arrestin complementation, luminescence; percent of 30 µM serotonin response. 360,000 tested, 0.66% active. P35363;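 active means activation above a run cutoff, the mean activation of all tested compounds plus 3 SD, cut at about 14% in these data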
A number is an active result; . = inactive; ? = inconclusive; / = not tested or not shown.

SMILES	SR-BI DiI-HDL act	beta cell repl	SR-BI HDL uptake	Calb FLC	Ins promoter up	m5-HT2A agonist
Cc1ccc(C2OC34CCCCCC3C(C#N)(C(=N)O4)C2(C#N)C#N)cc1 (configuration not stated)	.	9.0	.	.	.	.
OC[C@@H]1CN(Cc2ccccc2)C[C@H](n2cnc3c(NC4CCCC4)ncnc32)O1	/	/	/	/	/	.
CN(CCOc1ccccc1)CC(=O)Nc1ccc(Br)cc1F	.	.	.	.	/	.
CNc1cc(-c2cccc(N(C)C)c2)ncn1	/	/	/	/	/	.
CCC1(CC)NC(=O)N(CC(=O)OC(C)C(=O)Nc2cc([N+](=O)[O-])ccc2OC)C1=O (configuration not stated)	.	.	74	.	/	.
O=[N+]([O-])c1ccc(NN=Cc2ccccc2O)nc1	.	/	88	/	/	.
CCOC(=O)CCN(C(=O)Nc1ccccc1)C1CCCCC1	.	/	.	/	/	.
Cc1ccc(NC(=O)c2cnc(N3CCN(c4ccccn4)CC3)c3ccccc23)c(Br)c1	.	/	78	.	/	.
O=C(Nc1nc2c(Cl)cccc2s1)c1ccc(Br)o1	.	.	.	54.1	.	.
CCCn1c(CN2CCN(C(=O)OCC)CC2)nc2cc(NC(=O)CC)ccc21	.	.	.	.	/	.
COc1ccc(/C=N/c2c(-c3ccc(OC)cc3)nc3n2CCS3)cc1	.	.	.	.	/	.
Cc1cccc(Nc2nnc(-c3ccc(N4CCOCC4)c([N+](=O)[O-])c3)c3ccccc23)c1	.	.	73	.	.	.
COc1cc(Br)cc(/C=C/c2ccc3cccc(O)c3n2)c1O	.	.	91.3	.	/	.
COc1cc(C(=O)NCCOc2ccc(Cl)cc2)ccc1OCc1c(C)noc1C	.	.	84	/	/	.
COc1ccccc1NS(=O)(=O)c1ccc(C(=O)N2CCN(c3ccccn3)CC2)cc1	.	.	.	/	/	.
COc1ccccc1-c1csc(-n2ncc(C#N)c2N)n1	.	.	.	.	/	.
COc1cc(C(=O)NC(=S)Nc2ccc(N3CCCC3)cc2)cc(OC)c1OC	.	.	75	.	.	.
CC(C)CC(=O)NCC(C)NC(=O)CC(C)C (configuration not stated)	73	.	.	.	.	.
O=C(Nc1ccccc1N1CCOCC1)C1CCN(S(=O)(=O)c2ccccc2F)CC1	214.3	.	.	.	.	.
CC(=O)c1cccc(NC(=O)CSc2nc3ccccc3c(=O)n2CCCN2CCOCC2)c1	.	.	.	/	/	.
COc1cc(C(=O)NCC2CCCO2)ccc1OCc1c(C)noc1C (configuration not stated)	.	.	.	.	.	.
C[C@H]1C[C@@H]2[C@H]([C@@H](O)C[C@@]3(C)[C@H]2CC[C@]3(O)C(=O)CO)[C@@]2(C)C=CC(=O)C=C12	.	.	.	/	/	18
CCCCC(CCC(=O)O)(C(=O)OCC)c1csc(Nc2ccccc2)n1 (configuration not stated)	.	.	.	.	.	.
COCCN1C[C@@H](CO)O[C@@H](n2cnc3c(NCc4ccco4)ncnc32)C1	/	/	/	/	/	.
CCN(CC(=O)NCc1ccc(Cl)cc1)S(=O)(=O)c1ccc(F)cc1	.	.	.	.	/	.
SMILES	SR-BI DiI-HDL act	beta cell repl	SR-BI HDL uptake	Calb FLC	Ins promoter up	m5-HT2A agonist
NC1=NC[C@H](Cc2ccccc2)N1CCCCC1CCCCC1	.	.	.	104.9	.	.
Cc1cc(NC(=O)c2cccs2)n(-c2nc3ccccc3[nH]2)n1	.	.	93.2	.	.	.
CSc1ccc(CC(=O)N2CCC(n3nccc3NC(=O)C3CC3)CC2)cc1	.	.	.	.	/	.
CCN(CC)c1ccc(/C=N/Nc2nc(C)cc(=O)[nH]2)c(O)c1	.	.	.	102	?	.
COc1ccc(C(=O)Nc2ccc(N3CCCC3)cc2)cc1OC	.	.	74	.	/	.
CNS(=O)(=O)c1cccc(C(=O)OCc2cc(=O)oc3c(C)c(O)ccc23)c1	/	.	/	.	/	.
NC(=O)Nc1ccc(C(=O)OCC(=O)Nc2cccc(S(=O)(=O)NC3=NCCC3)c2)cc1	.	.	76.0	/	/	.
COc1cccc(NC(=O)Cn2c(-c3cncs3)nc3ccccc32)c1	.	.	.	.	5.3	.
COCCn1c(SCc2cccc(F)c2)nc2cc(C(=O)OC)ccc2c1=O	.	.	.	.	/	.
C/C(=N/NS(=O)(=O)c1ccc(C)cc1)c1c(O)c2ccccc2oc1=O	.	.	.	.	.	.
CCc1c(C)nc2cc(-c3cccc(Br)c3)[nH]n2c1=O	.	.	.	.	/	.
COC(=O)C[C@@H]1CC[C@@H](NS(=O)(=O)c2ccc(OC)cc2)[C@@H](CO)O1	/	/	/	/	/	.
COc1ccc(C(=O)NC(=S)NNC(=O)c2ccccc2C)cc1	.	.	.	100.8	/	.
CCc1ccccc1NC(=S)NNC(=O)c1ccccc1Cl	.	.	.	103	.	.
Cc1ccc(NS(=O)(=O)c2cccc3cccnc23)cc1Cl	.	.	.	.	/	.
Oc1cccc(/C=N/n2c(C3CCCCC3)n[nH]c2=S)c1	.	.	.	.	/	.
CCC(C)(C)NC(=O)C(c1sccc1C)N(Cc1ccco1)C(=O)c1csnn1 (configuration not stated)	.	.	.	.	/	.
Cc1ccc(C(=O)NCC(=O)NCCSc2ccc(Br)cc2)cc1	.	.	.	.	/	.
CCOc1cccc(NC(=O)C2CC(=O)N(C)C(=Nc3cccc(F)c3)S2)c1 (configuration not stated)	.	.	73.0	.	.	.
Cc1ccc2nc(-c3ccccc3)nn2c1	.	/	.	/	/	.
CCOC(=O)N/N=C/c1cn(CCCOc2ccc(C)cc2)c2ccccc12	.	.	72	.	.	.
COc1ccc(/C=C/C(=O)Nc2cccc(S(=O)(=O)N3CCOCC3)c2)cc1OC	.	.	.	/	/	.
COc1ccc(O)c(/C=N/NC(=O)c2cccc(N3CCCC3=O)c2)c1	.	.	89	.	/	.
